Source: ChEMBL document CHEMBL5329154, “Novel 1,2,4-oxadiazole compounds as PPAR-α ligand agonists: a new strategy for the design of antitumour compounds” (RSC Med Chem, 2023)

Key:
[1] = Cytotoxicity against human RPTEC assessed as reduction in cell viability incubated for 72 hrs under normoxic condition by SRB assay; type: toxicity, cell-based; conditions: RPTEC cells
How it was run: (§1)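 Cells in DMEM with 2 mM L-glutamine, 10% FBS, penicillin and streptomycin at 37 °C, 5% CO2. Tumour cells (A498, DU-145) kept at hypoxia (1% O2); non-tumour cells (RPTEC, WPMY-1) at normoxia (20–21% O2). Seeded 2 × 10^4 cells/well, grown 12 h, then dosed 72 h at 0.20–100 μM (ten twofold steps, 0.5% DMSO). Fixed in cold 10% TCA, stained with 0.4% SRB, dye solubilised in 10 mM Tris, OD read at 540 nm. CC50 from non-linear regression.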

[2] = Cytotoxicity against human WPMY-1 cells assessed as reduction in cell viability incubated for 72 hrs under normoxic condition by SRB assay; type: toxicity, cell-based; how it was run: as §1
DU-145 = assay: Cytotoxicity against human DU-145 cells assessed as reduction in cell viability incubated for 72 hrs under hypoxic condition by SRB assay; type: functional; how it was run: as §1
A498 = assay: Cytotoxicity against human A498 cells assessed as reduction in cell viability incubated for 72 hrs under hypoxic condition by SRB assay; type: functional; how it was run: as §1
[3] = target: T1, Peroxisome proliferator-activated receptor alpha (Homo sapiens, UniProt Q07869); assay: Agonist activity at GAL4-tagged PPARalpha in human WPMY-1 cells assessed as transcriptional activation incubated for 72 hrs under normoxic condition by luciferase assay; type: cell-based
T1 sequence (Q07869 whole entry): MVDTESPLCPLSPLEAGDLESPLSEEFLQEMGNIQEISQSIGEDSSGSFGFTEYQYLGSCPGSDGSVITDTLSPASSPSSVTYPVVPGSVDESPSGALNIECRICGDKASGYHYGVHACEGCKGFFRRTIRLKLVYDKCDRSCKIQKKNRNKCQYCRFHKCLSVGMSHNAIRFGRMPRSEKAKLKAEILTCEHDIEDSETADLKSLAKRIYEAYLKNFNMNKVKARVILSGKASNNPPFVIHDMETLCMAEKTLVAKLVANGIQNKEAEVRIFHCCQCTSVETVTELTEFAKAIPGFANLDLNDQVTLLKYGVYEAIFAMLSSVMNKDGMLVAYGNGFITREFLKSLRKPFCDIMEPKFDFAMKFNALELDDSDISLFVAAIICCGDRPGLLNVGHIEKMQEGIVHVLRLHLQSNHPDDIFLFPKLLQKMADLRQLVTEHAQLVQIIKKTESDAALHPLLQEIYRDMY

[4] = target: T1, Peroxisome proliferator-activated receptor alpha; assay: Agonist activity at GAL4-tagged PPARalpha in human A498 cells assessed as transcriptional activation incubated for 72 hrs under hypoxic condition by luciferase assay; type: cell-based
[5] = target: T1, Peroxisome proliferator-activated receptor alpha; assay: Agonist activity at GAL4-tagged PPARalpha in human RPTEC assessed as transcriptional activation incubated for 72 hrs under normoxic condition by luciferase assay; type: cell-based
[6] = target: T1, Peroxisome proliferator-activated receptor alpha; assay: Agonist activity at GAL4-tagged PPARalpha in human DU-145 cells assessed as transcriptional activation incubated for 72 hrs under hypoxic condition by luciferase assay; type: cell-based

| EC50 [3] [µM] | EC50 [4] [µM] | EC50 [5] [µM] | EC50 [6] [µM] | Compound | CC50 at 72 h [1] [µM] | CC50 at 72 h [2] [µM] | CC50 (DU-145) [µM] | CC50 (A498) [µM] |
| --- | --- | --- | --- | --- | --- | --- | --- | --- |
|  |  |  |  | c1cncc(-c2noc(-c3ccsc3)n2)c1 | 63.3 | 71.1 | 1.57 | 1.32 |
|  |  |  |  | c1cncc(-c2noc(-c3cc[nH]c3)n2)c1 | 92 | 96.9 | 3.97 | 2.52 |
|  |  |  |  | c1cncc(-c2noc(C3CCCC3)n2)c1 | 84.4 | 96.4 | 2.81 | 1.79 |
|  |  |  |  | CCCCCc1nc(-c2cccnc2)no1 | 81.7 | 92.7 | 1.93 | 1.66 |
|  |  |  |  | c1cncc(-c2noc(-c3ncsn3)n2)c1 | 45.5 | 53.7 | 2.79 | 2.2 |
| 0.73 | 0.47 | 0.21 | 1.5 | C1=CC(c2nc(-c3cccnc3)no2)CC1 (stereo unspecified) | 74.8 | 88 | 1.81 | 1.53 |
|  |  |  |  | C1=CC(c2nc(-c3cccnc3)no2)=CC1 | 66.7 | 78.6 | 1.63 | 1.37 |
|  |  |  |  | Cn1ccc(-c2nc(-c3cccnc3)no2)c1 | 87.2 | 91.8 | 3.46 | 2.01 |
|  |  |  |  | c1cncc(-c2noc(-c3nnon3)n2)c1 | 61.2 | 70.1 | 2.63 | 2.64 |
|  |  |  |  | c1cncc(-c2noc(-c3nc[nH]n3)n2)c1 | 93.6 | 98.1 | 5.73 | 3.91 |
|  |  |  |  | Cc1cccc(Nc2cc(Cl)nc(CSC(=O)O)n2)c1C | 54.1 | 62.9 | 3.21 | 2.94 |
|  |  |  |  | Cn1cnc(-c2nc(-c3cccnc3)no2)n1 | 90.9 | 94.9 | 6.82 | 4.83 |
|  |  |  |  | Cn1nnc(-c2nc(-c3cccnc3)no2)n1 | 89 | 93.4 | 5.14 | 3.42 |
|  |  |  |  | C1=C(c2nc(-c3cccnc3)no2)CCC1 | 68.4 | 81.3 | 1.68 | 1.39 |
|  |  |  |  | c1cncc(-c2noc(-c3nnsn3)n2)c1 | 38.7 | 46.7 | 1.45 | 1.21 |
|  |  |  |  | c1cncc(-c2noc(-c3ncon3)n2)c1 | 67.5 | 77.7 | 3.43 | 3.76 |
|  |  |  |  | c1cncc(-c2noc(-c3nn[nH]n3)n2)c1 | 95.2 | 99.2 | 7.49 | 5.28 |
|  |  |  |  | c1cncc(-c2noc(-c3ccoc3)n2)c1 | 54.8 | 62.5 | 1.83 | 1.52 |
